Reference: ChEMBL document CHEMBL1121910, “N-(Methanesulfonyl)-16-phenoxyprostaglandincarboxamides: tissue-selective, uterine stimulants” (1981)

Legend:
[1] = test system: Cavia porcellus; assay: Percent protection against histamine-induced bronchoconstriction in conscious guinea pig.; assay type: functional; parameters: concentration or dose not given beside the values
[2] = test system: Canis familiaris; assay: Compound versus PGE-2 (0.1 ug/kg, iv) was tested for effects on blood pressure in anesthetized dogs; assay type: functional, Canis lupus familiaris
Method in brief: (§1)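 Anesthetized dogs responsive to PGE2 (at least two per compound); iv dosing. Blood pressure threshold dose expressed relative to PGE2 reference at 0.1 μg/kg iv; direction noted as depressor (−) or pressor (+).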

[3] = test system: Cavia porcellus; assay: Relative ability to cause abortion in conscious guinea pigs compared to PGE-2.; assay type: functional
[4] = organism: Cavia porcellus; assay: Relative spasmogenic potency in an in vitro guinea pig uteri assay.; assay type: functional
[5] = test system: Mus musculus; assay: Relative potency of compound versus PGE-2 (0.3-3.0mg/mL, iv) for induction of diarrhoea in conscious mice; NE = no effect at 10 times the ED50 for PGE-2; assay type: functional, organism-based
[6] = test system: Rattus norvegicus; assay: Relative potency (50 ug/kg) for inhibition of pentagastrin-stimulated gastric acid secretion in anesthetized rats; assay type: functional, Stomach
[7] = test system: Mus musculus; assay: Relative potency of compound versus PGE-2 (0.3-3.0mg/mL, iv) for induction of diarrhoea in conscious mice; Depressor; assay type: functional
[8] = test system: Mus musculus; assay: Relative potency of compound versus PGE-2 (0.3-3.0mg/mL, iv) for induction of diarrhoea in conscious mice; NE = no effect at one tenth the minimum effective dose for PGE-2; assay type: functional, organism-based
[9] = test system: Canis familiaris; assay: Compound versus PGE-2 (0.1 ug/kg, iv) was tested for effects on blood pressure in anesthetized dogs; Depressor; assay type: functional, Canis lupus familiaris; method in brief: as §1
[10] = test system: Mus musculus; assay: Relative potency of compound versus PGE-2 (0.3-3.0mg/mL, iv)for induction of diarrhoea in conscious mice; assay type: functional
Method in brief: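 Groups of six conscious mice, iv. Relative potency was estimated from concentration-response curves for diarrhea induction against PGE2 given at 0.3–3.0 mg/kg iv.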

[11] = test system: Canis familiaris; assay: Compound versus PGE-2 (0.1 ug/kg, iv) was tested for effects on blood pressure in anesthetized dogs; Pressor; assay type: functional, Canis lupus familiaris; method in brief: as §1

Structure (SMILES) | Protection [1] [%] | Relative potency [2] | Relative potency [3] | Relative potency [4] | Relative potency [5] | Relative potency [6] | Relative potency [7] | Relative potency [8] | Relative potency [9] | Relative potency [10] | Relative threshold dose [9] | Relative threshold dose [11]
CS(=O)(=O)NC(=O)CCC/C=C\C[C@@H]1C(/C=C/[C@@H](O)COc2ccccc2)[C@H](O)C[C@@H]1O (stereo not given in full) | 3 | 10 | 1000 | 10 |  |  |  |  |  |  |  | 
COc1cccc(OC[C@H](O)/C=C/C2[C@H](O)CC(=O)[C@@H]2C/C=C\CCCC(=O)NS(C)(=O)=O)c1 (stereo not given in full) | 25 | <0.5 | <1000 | 1 | No effect | 0 |  |  |  |  |  | 
O=C(CCC/C=C\C[C@H]1C(=O)C[C@@H](O)C1/C=C/[C@@H](O)COc1ccccc1)NS(=O)(=O)c1ccccc1 (stereo not given in full) | 13 | <0.5 | 1000 | 5 |  | 370 |  |  |  |  |  | 
CS(=O)(=O)NC(=O)CCC/C=C\C[C@H]1C(=O)C[C@@H](O)C1/C=C/[C@@H](O)COc1cccc(Cl)c1 (stereo not given in full) | 28 |  | 1000 | 46 |  | 140 |  |  |  |  |  | 
CS(=O)(=O)NC(=O)CCC/C=C\C[C@H]1C(=O)C[C@@H](O)C1/C=C/[C@@H](O)CCc1ccccc1 (stereo not given in full) | 0 | 2.5 | <100 | 75 |  |  | 2.5 |  |  |  |  | 
Cc1cccc(OC[C@H](O)/C=C/C2[C@H](O)CC(=O)[C@@H]2C/C=C\CCCC(=O)NS(C)(=O)=O)c1 (stereo not given in full) | 44 |  | <1000 | 4 |  | 125 |  | No effect | 0.5 |  |  | 
CS(=O)(=O)NC(=O)CCC/C=C\C[C@H]1C(=O)C[C@@H](O)C1/C=C/[C@@H](O)COc1cccc(C(F)(F)F)c1 (stereo not given in full) | 16 | <0.5 | <100 | 0.5 |  |  |  | No effect |  |  |  | 
O=C(O)CCC/C=C\C[C@H]1C(=O)C[C@@H](O)C1/C=C/[C@@H](O)COc1ccccc1 (stereo not given in full) | 9 |  | 300 | 75 |  | 530 |  |  |  | 150 | 10 | 
CS(=O)(=O)NC(=O)CCC/C=C\C[C@H]1C(=O)C=CC1/C=C/[C@@H](O)COc1ccccc1 (stereo not given in full) | 9 |  | <100 | 0.2 |  | 200 |  |  |  | 10 | 2.5 | 
CS(=O)(=O)NC(=O)CCC/C=C\C[C@H]1C(=O)C[C@@H](O)C1/C=C/[C@@H](O)COc1cccs1 (stereo not given in full) | 28 | 0.5 | 300 | 50 |  |  |  |  |  |  |  | 
CS(=O)(=O)NC(=O)CCC/C=C\CC1=C(/C=C/[C@@H](O)COc2ccccc2)CCC1=O | 0 |  | <100 | 1.2 |  | 80 |  |  |  | 60 |  | 10
CCS(=O)(=O)NC(=O)CCC/C=C\C[C@H]1C(=O)C[C@@H](O)C1/C=C/[C@@H](O)COc1ccccc1 (stereo not given in full) | 9 |  | 3000 | 85 |  |  |  |  | 1 |  |  | 
CS(=O)(=O)NC(=O)CCC/C=C\C[C@H]1C(=O)C[C@@H](O)C1/C=C/[C@@H](O)COc1ccc(Cl)cc1 (stereo not given in full) | 9 |  | 10000 | 90 |  | 1200 |  |  | 0.5 |  |  | 
CS(=O)(=O)NC(=O)CCC/C=C\C[C@H]1C(=O)C[C@@H](O)[C@@H]1/C=C/[C@@H](O)COc1ccccc1 [SULPROSTONE] | 10 |  | 3000 | 115 |  | 450 |  |  | 0.5 |  |  | 
COc1ccc(OC[C@H](O)/C=C/C2[C@H](O)CC(=O)[C@@H]2C/C=C\CCCC(=O)NS(C)(=O)=O)cc1 (stereo not given in full) | 13 | <0.5 | < 1000 | 10 |  | 600 |  |  |  |  |  | 
CCCCC[C@H](O)/C=C/[C@H]1[C@H](O)CC(=O)[C@@H]1C/C=C\CCCC(=O)O [DINOPROSTONE] | 100 |  | 100 | 100 |  | 100 |  |  |  | 100 |  | 
CCCCC(C)(C)[C@H](O)/C=C/C1[C@H](O)CC(=O)[C@@H]1C/C=C\CCCC(=O)O (stereo not given in full) | 41 |  | <100 | 33 |  | 400 |  |  |  | 5300 | 10 | 
CS(=O)(=O)NC(=O)CCC/C=C\C[C@H]1C(=O)C[C@@H](O)C1/C=C/[C@@H](O)COc1ccc(F)cc1 (stereo not given in full) | 3 |  | 3000 | 120 |  |  |  |  |  |  |  | 
